High-throughput results (PubChem)
IMP-1 inh – inhibitors of Pseudomonas aeruginosa IMP-1 metallo-beta-lactamase; purified IMP-1, nitrocefin hydrolysis, epi-absorbance fluorescence; inhibition, % at 5.6 µM; 290,000 tested, 0.45% active; AID 1556;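 active = inhibition above the mean plus 3 SD of all compounds in the same screening run, cut at about 4.5% in these data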;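 note: 0% = IMP-1 with DMSO and 100% = DMSO wells lacking enzyme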
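system = purified recombinant IMP-1 beta-lactamase | amount = 0.2 nM IMP-1, as dispensed | medium = HEPES buffer pH 7.1 with ZnSO4 and Brij 35 | times = 25 °C, 15 min preincubation, 25 min reaction | detection = plate fluorescence quenching by hydrolysis product, ex 480/em 530 nm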
VIM-2 inhibitor – inhibitors of Pseudomonas aeruginosa VIM-2 metallo-beta-lactamase | purified VIM-2, nitrocefin hydrolysis, epi-absorbance fluorescence | inhibition, % at 5.6 µM | 290,000 tested, 0.89% active | AID 1527;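 active = inhibition above the mean of all tested compounds plus 3 SD, cutoff set per screening run, cut at about 7.5% in these data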;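 note: red hydrolysis product quenches plate fluorescence so inhibitors raise well fluorescence; 0% = enzyme with DMSO and 100% = DMSO without enzyme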
CHT block – human CHT choline transport inhibition; Q9GZV3; CHT-expressing cells, membrane potential dye, choline response; hits give low values; B-score at 10 µM; 310,000 tested, 0.86% active;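 active = B-score over 3 SD under the library average, and starting fluorescence ratio not unusually high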;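 note: choline stimulus applied at its EC90 after an EC20 pre-addition; B-score computed on integrated fluorescence ratio after choline addition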
ANO1 block – mouse TMEM16A channel inhibition, primary screen; Q8BHY3; HEK293 TMEM16A/YFP iodide influx fluorescence, ionomycin; normalized B-score (activity score, 25-100; higher = stronger inhibition) at 10 µM; 310,000 tested, 1.2% active;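 active = ratio plate-corrected score three or more library SD toward inhibition, starting fluorescence score within five deviations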;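 note: score derived from kinetic fluorescence span divided by baseline fluorescence per well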
TMEM16A act – mouse TMEM16A channel activation, primary screen; B-score at 10 µM; HEK293 TMEM16A/YFP-H148Q/I152L, iodide quench fluorescence; hits give low values; Q8BHY3; 340,000 tested, 0.3% active;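 active = fluorescence-ratio B-score plate-corrected deviation score at least 3 library SD below zero, with starting fluorescence score within 5 deviations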;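 note: channel opened by trigger with iodide after compound preincubation; score built on the fluorescence ratio of max minus min over baseline; more negative score means more quench and so TMEM16A activation or potentiation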
CHT allo act – allosterically activates the human high affinity choline transporter; Q9GZV3; CHT-expressing cells, membrane potential dye, choline EC20; hits give high values; LV-AA mutant CHT in HEK293 cells; B-score at 10 µM; 310,000 tested, 0.49% active; AID 488977;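 active = initial fluorescence not abnormally high and integrated response B-score, plate-corrected, over 3 SD above library mean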
TMEM16A reconf – re-confirmation of mouse TMEM16A chloride channel inhibitors; shares compounds with ANO1 block; HEK293 TMEM16A/YFP-H148Q, iodide quench fluorescence; ionomycin added to raise cell calcium; inhibition, % at 10 µM; 2,300 tested, 39% active; AID 652189;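 active = mean duplicate percent inhibition, scaled so buffer wells are 0 and the reference blocker 100, over three buffer SD above buffer mean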
TMEM16A Ca cntr – calcium mobilization counter-screen hit for TMEM16A inhibitor series | shares compounds with ANO1 block | 2,300 tested, 2% active | TMEM16A/YFP HEK293, Fluo4 calcium mobilization | calcium response (% of ionomycin), % at 10 µM;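 active = duplicate-averaged calcium signal over 20% of the ionomycin maximum, relative to buffer baseline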;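 note: each well's signal is peak minus trough fluorescence divided by its pre-addition baseline; 0% = buffer wells and 100% = ionomycin wells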
YFP-HEK293 quench – acts in parental YFP-HEK293 cells lacking TMEM16A, counter-screen. YFP ratio F(max-min)/F0 at 10 µM. AID 652233. shares compounds with ANO1 block. 2,300 tested, under 10 active. iodide YFP quench, ionomycin;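 active = yellow fluorescent protein signal ratio exceeding the buffer control mean by over 5 SD of those controls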;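 note: ratio is mean of duplicate wells from kinetic YFP trace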
ClC-1 inh – rat ClC-1 inhibition, TMEM16A specificity screen; ratio percent, % at 10 µM; 2,300 tested, under 10 active; CHO ClC-1-YFP, iodide influx fluorescence quench; iodide control reads 0, buffer control 100; shares compounds with ANO1 block;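 active = duplicate-mean ratio percent above the mean of iodide-only control wells, which defines zero, plus 5 of their SD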;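 note: higher percent means stronger block of ClC-1 iodide influx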
Target sequence (P35524 whole entry, looked up): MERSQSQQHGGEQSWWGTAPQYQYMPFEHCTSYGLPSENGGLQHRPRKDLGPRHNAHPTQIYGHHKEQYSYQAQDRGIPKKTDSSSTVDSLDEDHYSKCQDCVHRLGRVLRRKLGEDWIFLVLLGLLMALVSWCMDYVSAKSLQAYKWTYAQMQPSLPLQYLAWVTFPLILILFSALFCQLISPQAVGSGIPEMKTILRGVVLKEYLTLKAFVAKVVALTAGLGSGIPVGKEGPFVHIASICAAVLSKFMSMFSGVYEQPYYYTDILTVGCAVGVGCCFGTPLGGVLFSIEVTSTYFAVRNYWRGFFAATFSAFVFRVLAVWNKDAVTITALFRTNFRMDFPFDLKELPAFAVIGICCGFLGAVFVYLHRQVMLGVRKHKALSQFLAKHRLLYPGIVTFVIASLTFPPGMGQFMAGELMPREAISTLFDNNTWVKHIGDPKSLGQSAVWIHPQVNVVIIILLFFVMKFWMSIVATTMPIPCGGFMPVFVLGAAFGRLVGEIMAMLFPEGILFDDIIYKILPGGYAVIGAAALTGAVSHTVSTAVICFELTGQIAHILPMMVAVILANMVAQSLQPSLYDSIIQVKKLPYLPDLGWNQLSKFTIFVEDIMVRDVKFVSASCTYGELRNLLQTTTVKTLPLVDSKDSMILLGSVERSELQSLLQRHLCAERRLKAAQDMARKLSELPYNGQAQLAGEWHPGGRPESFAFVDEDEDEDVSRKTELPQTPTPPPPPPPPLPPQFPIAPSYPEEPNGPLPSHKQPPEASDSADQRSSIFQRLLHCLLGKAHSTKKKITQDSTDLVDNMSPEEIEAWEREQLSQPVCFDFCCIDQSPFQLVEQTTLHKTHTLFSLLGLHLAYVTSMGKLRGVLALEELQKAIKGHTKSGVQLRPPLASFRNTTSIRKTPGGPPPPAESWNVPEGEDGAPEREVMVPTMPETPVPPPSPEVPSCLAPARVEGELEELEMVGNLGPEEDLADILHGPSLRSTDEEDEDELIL
The depositor's hits bear a star; i = inactive; . = no result shown. Most compounds without a hit are left out; they make up all but 3.4% or so of the library.

SMILES	IMP-1 inh	VIM-2 inhibitor	CHT block	ANO1 block	TMEM16A act	CHT allo act	TMEM16A reconf	TMEM16A Ca cntr	YFP-HEK293 quench	ClC-1 inh
C=CCN(c1ccccc1)S(=O)(=O)c1cccc(C(=O)Nc2ncccc2C)c1	.	.	i	i	i	i	.	.	.	.
COc1ccc(OCC2CCNCC2)cc1	-1	0	i	i	i	i	.	.	.	.
CCC(=O)N(CCC1(c2ccccc2OC)CCOC(C(C)C)C1)Cc1ccco1 (configuration not stated)	-2	-1	i	i	i	i	.	.	.	.
O=C(Nc1ccc2c(c1)OCO2)C1CCN(Cc2cnn(-c3ccccc3)c2-n2cccc2)CC1	-3	-3	i	100*	i	i	i	i	-1.1	-11
CC(C(=O)NC1CCCc2ccccc21)N1CCN(Cc2ccc3c(c2)OCO3)CC1 (configuration not stated)	-5	-1	i	25*	i	i	i	i	-0.95	-4
COc1ccc(C2=NOC(C(=O)NCC(C)C)C2)cc1 (configuration not stated)	-1	-1	i	100*	i	i	i	i	-0.97	-10
O=C(Nc1ccccc1Cl)c1ccc2c(=O)n3c(nc2c1)CCC3	.	.	.	.	i	.	.	.	.	.
CN1C(=O)C2(OCC(COc3ccc(Cl)cc3)O2)c2ccccc21 (configuration not stated)	-1	-3	i	100*	i	i	18%*	i	-1	-8
CC(C)(C)C(=O)Nc1cc(S(=O)(=O)Nc2ccc(Cl)cc2)ccc1Cl	-2	2	i	25*	i	i	36%*	i	-1.4	-8
C=C(c1ccc(O)cc1)c1ccc(O)cc1	0	-1	i	100*	i	i	24%*	i	-1.1	-15
COc1ccccc1NS(=O)(=O)c1cccc(C(=O)NCC2(N3CCCCC3)CCCCC2)c1	.	.	.	.	i	.	.	.	.	.
CC1(C)OC2C(O1)[C@@H](CO)O[C@H]2n1cnc2c(N)ncnc21 (some centres not stated)	-4	-2	i	i	i	i	.	.	.	.
CCOCCOC(=O)c1[nH]c2c(c1C)C(=O)CC(c1ccc(OC)c(OC)c1)C2 (configuration not stated)	-4	-4	i	i	i	i	.	.	.	.
Cc1ccc2nc(SCc3nc4c(cnn4-c4ccccc4)c(=O)[nH]3)[nH]c2c1	-1	-1	i	25*	i	i	i	i	-0.92	-4
C=CCN(c1ccccc1)S(=O)(=O)c1cccc(C(=O)Nc2ccncc2)c1	.	.	i	100*	i	i	20%*	i	-1	-7
Cc1ccccc1Nc1nc(NCc2ccco2)c2ccccc2n1	-2	-1	i	25*	i	i	32%*	i	-1.2	-7
Cc1ccc(N2CCN(S(=O)(=O)c3ccc(Cl)s3)CC2C)cc1 (configuration not stated)	-3	-1	i	25*	i	i	i	i	-0.81	-10
COc1ccc(N2CCN(C3CCCN(S(=O)(=O)c4ccc(C)cc4C)C3)CC2)cc1 (configuration not stated)	-3	-2	i	i	i	i	.	.	.	.
Cc1ccc(Oc2c(C=O)c3ccccc3n2C)cc1	0	1	i	i	i	i	.	.	.	.
CN(CC(=O)Nc1ccc(Cl)cc1)C(=O)Cc1c(F)cccc1Cl	-2	-3	i	i	i	i	.	.	.	.
Cc1ccccc1C(=O)Oc1cccc(Nc2ncnc3ccccc23)c1	-3	-3	i	25*	i	i	30%*	i	-0.92	-14
c1ccc(Nc2nc(NCc3ccco3)c3ccccc3n2)cc1	-4	-3	i	25*	i	i	47%*	i	-1.1	-8
CNS(=O)(=O)c1cccc(C(=O)OCC(=O)c2cc(C)n(-c3ccc4c(c3)OCO4)c2C)c1	-5	-3	i	25*	i	i	i	i	-0.95	-8
CCc1nn(CCCC(=O)N2CCN(c3cccc(C)c3C)CC2)c(=O)c2cc3occc3n12	-2	-6	i	i	i	i	.	.	.	.
Cc1nc(OCc2ccccc2)c2ccccc2n1	-2	-2	i	100*	i	i	i	i	-1.2	-16
SMILES	IMP-1 inh	VIM-2 inhibitor	CHT block	ANO1 block	TMEM16A act	CHT allo act	TMEM16A reconf	TMEM16A Ca cntr	YFP-HEK293 quench	ClC-1 inh
O=C(Nc1nnc(CSCc2ccccc2F)s1)c1cccc([N+](=O)[O-])c1	0	5	i	i	i	i	.	.	.	.
CCCc1nc2c(sc3nc4c(cc32)COC(C)(C)C4)c(=O)n1Cc1ccco1	-4	-1	i	25*	i	i	47%*	i	-1.1	-13
CC(=O)C(Sc1nc(N(C)C)nc(N(C)C)n1)C(=O)Nc1ccccc1 (configuration not stated)	-3	-2	i	i	i	i	.	.	.	.
CC(NC(=S)Nc1ccc(S(=O)(=O)N2CCOCC2)cc1)C1CC2CCC1C2 (configuration not stated)	-4	-2	i	25*	i	i	i	i	-1.4	-2
O=C1CCCc2cc3c(cc21)CC1(C3)Cc2cc3c(cc2C1)C(=O)CCC3	-3	-2	i	25*	i	i	20%*	i	-1.2	-10
CCn1ccnc1CNC(=O)c1cc(COc2ccc(F)cc2F)on1	-3	-3	i	i	i	i	.	.	.	.
CC(=O)NC(c1ccccc1)c1cccnc1 (configuration not stated)	-4	-1	i	25*	i	i	i	i	-1.1	-8
COCCNC(=O)c1nn2c(C(F)(F)F)cc(-c3ccccc3)nc2c1Cl	-1	4	i	i	i	i	.	.	.	.
